5-HT1A blocker = antagonists of human 5-HT1a serotonin receptor | P08908 | CHO 5-HT1a Ga15 NFAT-bla reporter, antagonist mode | inhibition, % at 10 µM | 0.68% of 62,000 active | AID 612;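 active = inhibition above the mean of all tested compounds plus 3 SD, cut at about 43% in these data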;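 also: receptor stimulated by 5-CT agonist at 100 nM near EC80; beta-lactamase reporter measured by ratiometric fluorescence of a cleavable substrate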
Target sequence (P08908 whole entry, looked up): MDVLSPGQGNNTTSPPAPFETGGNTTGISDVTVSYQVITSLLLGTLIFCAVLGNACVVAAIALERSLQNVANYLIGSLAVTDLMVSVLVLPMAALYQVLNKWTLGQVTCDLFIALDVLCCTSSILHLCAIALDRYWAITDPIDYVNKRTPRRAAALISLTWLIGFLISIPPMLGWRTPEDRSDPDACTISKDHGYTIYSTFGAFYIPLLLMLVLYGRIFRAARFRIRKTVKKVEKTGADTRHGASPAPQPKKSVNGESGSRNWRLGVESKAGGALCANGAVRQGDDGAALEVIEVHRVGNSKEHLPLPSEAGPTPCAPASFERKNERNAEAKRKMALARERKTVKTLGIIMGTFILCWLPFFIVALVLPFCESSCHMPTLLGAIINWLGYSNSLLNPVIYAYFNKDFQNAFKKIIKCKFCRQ
HEK293 NFkB inh = lowers PMA/ionomycin-induced NF-kB signal in HEK293 cells; HEK-293 NF-kB luciferase reporter, luminescence; inhibition, % at 3 µM; 0.21% of 62,000 active; AID 465;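 active = inhibition above the mean of all tested compounds plus 3 SD, cut at about 40% in these data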
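System – HEK-293 cells with stable firefly luciferase reporter driven by four HIV NF-kB elements · Doses – one dose, 3 µM · Schedule – 1 h compound pre-incubation, 16 h PMA/ionomycin at 37 °C · Technique – luminescence from luciferase substrate reagent · Measure – percent inhibition normalized per plate to DMSO and reference-inhibitor controls · Replicates – tested once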
5HT1a ag = agonists of human 5-HT1a serotonin receptor. CHO 5-HT1a Ga15 NFAT-bla reporter, FRET ratio; 0% basal, 100% maximal reference agonist. 0.56% of 65,000 active. P08908. activation, % at 10 µM;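 active = activation above the screen-wide mean activation plus 3 SD, cut at about 19% in these data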
HTR1E antagonist = 5-HT1E (human) receptor antagonism; P28566; CHO 5-HT1E Ga15 NFAT-bla reporter, FRET, antagonist; inhibition, % at 6 µM; 0.99% of 65,000 active; AID 571;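 active = inhibition above a set limit, the mean inhibition across every tested compound plus 3 SD, cut at about 29% in these data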;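 also: signal is the 460 over 535 nm emission ratio of beta-lactamase substrate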
Jurkat viability = cytotoxicity toward Jurkat cells; Jurkat E6.1 viability, ATP luminescence, 48 h; inhibition, % at 4 µM; 1.2% of 56,000 active; AID 463;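 active = inhibition above the mean inhibition of all tested compounds plus 3 SD, cut at about 28% in these data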
HTR1E agonist = 5-HT1E (human) receptor agonism | 0.69% of 65,000 active | activation, % at 6 µM | CHO 5-HT1E Ga15 NFAT-bla reporter, FRET; 0% DMSO wells, 100% control agonist wells | AID 574;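 active = activation above a set limit, the screen-wide mean activation plus 3 SD, cut at about 8.5% in these data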
Of the large screens only hits and unclear results are named; the others gave an inactive call. The list is not random: actives were taken first. Their share in the collection is about 3.3%.

CC(C)OCCCn1c(=NC(=O)c2ccncc2)c(C#N)cc2c(=O)n3ccccc3nc21	5HT1a ag 37, HTR1E agonist 9.1
C=CCN1C(=Nc2cccnc2)SCC1(O)c1ccc(C)cc1 (centres undefined)	Jurkat viability 39
C=CCN1C(=O)CSC1=Nc1cccc(O)c1	none (no result: Jurkat viability)
CCc1ccccc1OCc1nnc(N)s1	none
Cc1ccc2c(c1)nnn2C1CCN(S(=O)(=O)c2ccc(C(=O)N3C(C)CCCC3C)cc2)CC1 (centres undefined)	Jurkat viability 43.4
COc1ccc(Nc2nc(Nc3ccc(OC)cc3)nc(-n3[nH]c(=O)c(C)c3C)n2)cc1	5HT1a ag 34.5, HTR1E agonist 14.8 (no result: 5-HT1A blocker, HEK293 NFkB inh, Jurkat viability)
Cc1ccc(C(=O)C2CCN(CC(=O)Nc3ccc4c(c3)OCCO4)CC2)cc1	none
CC(C)Oc1ccc(C2C(C(=O)c3ccco3)=C(O)C(=O)N2CCCN(C)C)cc1 (centres undefined)	none
O=C(c1ccc(F)cc1)C(CN1CCOCC1)c1ccccc1 (centres undefined)	5-HT1A blocker 69.1, HTR1E antagonist 51.3, Jurkat viability 80.5
CC(C)OC(=O)CSc1nnc(-c2cccnc2)n1Cc1ccccc1	none
CC1CCN(CCCNC(=O)CN2CCN(Cc3ccc(Cl)cc3)C2=O)CC1	HTR1E antagonist 31
Cc1cc(SCC#N)n2nc(C)c(-c3ccccc3)c2n1	HTR1E antagonist 57.1
C=CCn1c(=N)c(C(=O)NCCCOC)cc2c(=O)n3ccccc3nc21	5HT1a ag 20
CN1CCCN(C(=O)Cc2c(Cl)cccc2Cl)c2nc3ccccc3nc21	none
COc1ccccc1NC(=O)N1CCC(C(=O)c2ccc(F)cc2)CC1	none
CCOc1nc(CC)nc(NC(=O)NS(=O)(=O)c2ccccc2Cl)n1	none
CC1(C)CC(=O)C2=C(C1)NC(SCC(=O)Nc1ccccc1)=C(C#N)C2c1ccco1 (centres undefined)	HTR1E antagonist 32.8
CNC(=O)N(C1=NCC(C)(C)S1)c1ccc(F)c(Cl)c1	HTR1E antagonist 31.1, Jurkat viability 48.6
CC(C)OC(=O)CSc1nnc(-c2cccnc2)n1N	HTR1E antagonist 29
Cc1cc(C)n2nc(SCC(=O)c3ccccc3)nc2n1	none
NC(=O)c1sc2nccc(Nc3ccccc3)c2c1N	HEK293 NFkB inh 45
O=C(NC1c2ccccc2-c2ccccc21)N1CCCCC1	HEK293 NFkB inh 42.8
CCCNC(=O)c1c(N)n(-c2cc(OC)cc(OC)c2)c2nc3ccccc3nc12	5HT1a ag 30.5, HTR1E agonist 12.1
CC1(C)CC(=O)CC(=Nc2ccc(C(=O)O)cc2)C1	none
Cc1ccc(C(=O)C2CCN(CC(=O)Nc3ccc(N(C)C)cc3)CC2)cc1	HTR1E agonist 12.4
O=C(CN1CCCC1)Nc1ccc(-c2nc3cc(NC(=O)CN4CCCC4)ccc3o2)cc1	none
CCOC(=O)C1CCN(Cc2ccc(O)c3ncccc23)CC1	Jurkat viability 43.2
O=C(NC1CCCCC1)C(c1ccc(F)cc1)N(Cc1ccco1)C(=O)Cn1nnc2ccccc21 (centres undefined)	none
Cc1ccc2c(c1)nnn2C1CCN(S(C)(=O)=O)CC1	none
CCOC(=O)c1sc2c(c1C)C(c1cccs1)C1=C(CCCC1=O)N2 (centres undefined)	5HT1a ag 22
O=C(c1ccccc1)N1CCN(CC2CC=CCC2)CC1 (centres undefined)	HTR1E agonist 9.2
Cc1cc(C(=O)OCC(=O)N2CCN(c3ccccc3)CC2)c2ccccc2n1	none
CCCOC(=O)c1ccc(OCC(O)CN2CCN(C(=O)c3ccccc3)CC2)cc1 (centres undefined)	HTR1E agonist 47.9
CCc1c(C(=O)Nc2ccc(S(=O)(=O)N3CCOCC3)cc2)csc1C	none
CC(C)C(=O)Nc1cccc(C(=O)Nc2nccs2)c1	none
COc1cccc(C(=O)Cn2c(=N)n(C)c3ccccc32)c1	5-HT1A blocker 47
CCOC(=O)Cc1nnc(NC(=O)CSc2nnc3c4ccccc4n(C)c3n2)s1	none
O=C(NCCc1c[nH]c2ccccc12)c1ccc(S(=O)(=O)NCc2ccco2)cc1	HTR1E agonist 13 (no result: Jurkat viability)
CCCCn1c(N(CCOC(C)=O)C(C)=O)nc2ccccc21	none
Cc1nn(C)cc1CNC(=O)c1cc2n(n1)C(C(F)(F)F)CC(c1cccs1)N2 (centres undefined)	none
CC(C)(C)C(=O)c1sc(Nc2ccccc2)nc1N	none
COC(=O)C(C)Sc1nc2c(c(=O)[nH]c(=O)n2C)n1CCC(C)C (centres undefined)	none
N#Cc1c(N)nc(SCc2ccccc2)c(C#N)c1-c1ccco1	none
CCCn1c(=NC(=O)c2ccco2)c(C(=O)OCC)cc2c(=O)n3ccccc3nc21	none
COc1ccc(Cl)cc1NC(=O)C1CSC(c2ccncc2)=N1 (centres undefined)	none
CCOC(=O)CC(/C(C)=N\O)c1ccccc1 (centres undefined)	HTR1E agonist 40.3
O=C(NC(=O)c1cccc(OC(F)(F)C(F)F)c1)OC1CCS(=O)(=O)C1 (centres undefined)	none
Cc1cc(C(=O)NCc2cccnc2)cs1	5HT1a ag 31
O=C(CCN1CCN(c2ccccc2F)CC1)c1ccc(Br)cc1	HTR1E agonist 34.4
CC(=O)C1=C(O)C(=O)N(Cc2ccccc2)C1c1ccco1 (centres undefined)	none (no result: Jurkat viability)
O=C(CCN1CCCCC1)c1ccc2c(c1)OCCO2	none
C=CCc1ccccc1OCC(O)CN1CCN(c2ccc(C)cc2)CC1 (centres undefined)	5-HT1A blocker 73
Nc1nc(CSc2n[nH]c(-c3ccccc3)n2)nc(Nc2ccccc2)n1	HTR1E antagonist 30
COc1ccc(S(=O)(=O)N2CCc3ccccc32)cc1C(=O)OCc1nnc(-c2ccccc2)o1	none
Cc1cc(C(=O)NCc2cccnc2)n(-c2ccccc2)n1	none
Cc1cc(-n2c(C)cc(C(=O)CSc3ncnc4ccccc34)c2C)no1	HEK293 NFkB inh 40.5 (no result: Jurkat viability)
Nc1ccc(CN2CCN(c3ccc4ccccc4n3)CC2)cc1	HTR1E agonist 14
Cc1nn(Cc2c(Cl)cccc2Cl)c(C)c1NC(=O)c1cc(C(C)C)on1	HEK293 NFkB inh 44, Jurkat viability 45
Cc1ccccc1NC(=O)C1CCC(C)(C(=O)O)C1(C)C (centres undefined)	none
O=C(NCCc1c[nH]c2ccccc12)c1ccc(-n2cnnn2)cc1	none
CCOC(=O)C1=C(C)NC2=C(C(=O)CCC2)C1c1cccs1 (centres undefined)	none
CCOC(=O)N1CCC(NC(=O)c2ccc(CS(=O)(=O)c3ccccc3C)o2)CC1	5HT1a ag 38.6
COc1ccc(Nc2nc(N)nc(CSc3n[nH]c(-c4ccccc4)n3)n2)cc1	HTR1E antagonist 42
C1=CC2CC1CC2CNCc1ccco1 (centres undefined)	none
CC1(C)Cc2c(c(N3CCOCC3)nc3snc(N)c23)CO1	5HT1a ag 359 (no result: 5-HT1A blocker, HEK293 NFkB inh, Jurkat viability)
